One experiment relates to rats. Briefly: Rat forced swim test. Format: in vivo. To be noted: 10 mg/kg i.p., sub-chronic, 1 h before test, compared to vehicle. Put shortly: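 Male Sprague-Dawley rats (200–225 g), naive, used once, tested in cylinders of 24–25 °C water, 22 cm deep. A 15 min pretest was followed 24 h later by a 5 min test. Dosing was i.p. in 10% β-hydroxypropyl cyclodextrin (2 mL/kg), 15 min after pretest and 1 h before test. Imipramine 15 mg/kg was the reference. Blinded video immobility scoring, one-way ANOVA.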

The subject of experiment [1] is cloned human dopamine receptor subtypes, serotonin receptor subtypes, alpha-adrenergic receptors, and opioid receptors. Put plainly: CNS receptor screening, NIMH PDSP primary binding assays. To be noted: 10 μM.
The target in experiment [2] is dopamine transporter (DAT) (Rattus norvegicus, UniProt P23977). Briefly: Inhibition of [3H]dopamine uptake by DAT in rat striatum. In kind it is biochemical.
Sequence of dopamine transporter (DAT) (P23977 whole entry): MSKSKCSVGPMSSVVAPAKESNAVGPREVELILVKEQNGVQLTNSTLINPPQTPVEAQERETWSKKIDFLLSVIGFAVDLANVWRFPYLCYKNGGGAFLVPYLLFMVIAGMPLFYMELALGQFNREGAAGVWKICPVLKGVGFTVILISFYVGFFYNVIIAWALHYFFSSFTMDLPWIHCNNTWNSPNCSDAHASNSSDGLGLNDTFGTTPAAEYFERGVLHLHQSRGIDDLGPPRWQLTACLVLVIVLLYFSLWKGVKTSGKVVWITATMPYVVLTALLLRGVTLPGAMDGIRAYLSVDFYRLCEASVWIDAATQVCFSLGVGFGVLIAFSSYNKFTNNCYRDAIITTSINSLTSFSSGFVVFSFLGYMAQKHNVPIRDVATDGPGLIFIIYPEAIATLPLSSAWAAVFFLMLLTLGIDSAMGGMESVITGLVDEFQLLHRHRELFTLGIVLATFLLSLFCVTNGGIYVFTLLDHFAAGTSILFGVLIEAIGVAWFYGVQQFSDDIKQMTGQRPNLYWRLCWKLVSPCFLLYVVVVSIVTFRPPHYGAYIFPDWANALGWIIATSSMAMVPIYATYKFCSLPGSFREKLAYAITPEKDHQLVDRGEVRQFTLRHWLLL
Experiment [3] addresses serotonin transporter (SERT) (Rattus norvegicus, UniProt P31652). Briefly: Inhibition of [3H]serotonin uptake by SERT in rat cerebral cortex. Format: biochemical.

As usually defined, the Ki is the equilibrium dissociation constant of an inhibitor or competing ligand from its target. Low readings indicate a stronger hold on the target, high ones a looser hold on the target.

“Also recorded” adds a separate entry of the source.

Sequence of serotonin transporter (SERT) (P31652 whole entry): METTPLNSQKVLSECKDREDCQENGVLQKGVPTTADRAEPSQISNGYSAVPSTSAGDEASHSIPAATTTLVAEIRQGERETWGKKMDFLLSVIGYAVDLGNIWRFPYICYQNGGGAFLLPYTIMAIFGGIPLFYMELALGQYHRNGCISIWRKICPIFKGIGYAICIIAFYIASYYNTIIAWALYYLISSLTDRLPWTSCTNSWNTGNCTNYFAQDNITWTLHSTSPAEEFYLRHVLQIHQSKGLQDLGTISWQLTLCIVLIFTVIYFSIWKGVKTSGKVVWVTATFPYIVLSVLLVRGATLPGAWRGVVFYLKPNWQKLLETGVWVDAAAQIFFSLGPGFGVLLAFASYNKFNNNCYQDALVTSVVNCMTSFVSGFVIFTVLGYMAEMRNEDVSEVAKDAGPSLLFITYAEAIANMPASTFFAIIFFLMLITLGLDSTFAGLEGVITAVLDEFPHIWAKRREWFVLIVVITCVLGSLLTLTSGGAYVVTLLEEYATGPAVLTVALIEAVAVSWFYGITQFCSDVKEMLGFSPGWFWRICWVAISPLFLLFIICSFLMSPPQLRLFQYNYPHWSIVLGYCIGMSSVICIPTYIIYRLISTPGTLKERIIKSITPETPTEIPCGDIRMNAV

Turning to `Oc1cccc(CN[C@H]2CC[C@@H](C(c3ccccc3)c3ccccc3)OC2)c1` [Compound 10f, 3-((((3S,6S)-6-benzhydryltetrahydro-2H-pyran-3-yl)amino)methyl)phenol], the “Effect on duration of immobility in the forced swimming test” value with rats is on record as “significant reduction of immobility; also recorded: high efficacy in reducing immobility; also recorded: more efficacious than imipramine”. For the same compound, the “Inhibition in CNS receptor screening, majority of the receptor target sites” value in experiment [1] is “less than 50%”. The “Inhibition in CNS receptor screening, a few other target sites” value in experiment [1] (only marginally so in some cases) is recorded as “greater than 50%”.
On to `c1ccc(C(c2ccccc2)[C@@H]2CC[C@H](NCc3cccs3)CO2)cc1` [Compound 10g, (3S,6S)-6-benzhydryl-N-(thiophen-2-ylmethyl)tetrahydro-2H-pyran-3-amine], for which the inhibition constant (Ki) turned out to be 0.0159 µM in experiment [2] and 0.0129 µM in experiment [3].

The record behind these values is PMC3085959 (Journal of medicinal chemistry, 2011).
